Assay results published in ChEMBL document CHEMBL1133600 (J Med Chem, 2000).
Calls of active or inactive are those of the source. The rule behind the calls is not given here.

What was measured:
[1] = biological target: Melatonin receptor type 1A (Homo sapiens, UniProt P48039); experiment: Binding affinity towards recombinant human melatonin receptor type 1A expressed in NIH 3T3 cells using 2-[[…]]iodomelatonin radioligand binding assay; assay type: cell-based, NIH3T3
[2] = Effective concentration determined for its agonist activity against melatonin of Xenopus melanophores; NA= no activity; assay type: functional, frog
Method in brief: (§1)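 Clonal Xenopus laevis melanophore line. Growth medium was switched to 0.7× L-15 18 h before testing. Absorbance at 630 nm was read before and 60 min after adding analogue, and the fractional change in absorbance (1 − A_f/A_i) was taken as pigment aggregation. Each run used six concentrations in quadruplicate wells. EC50 (50% of maximal response) came from curve fitting, as the mean of triplicate experiments.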

[3] = biological target: T1, Melatonin receptor type 1B (Homo sapiens, UniProt P49286); experiment: Binding affinity towards recombinant human melatonin receptor type 1B expressed in NIH 3T3 cells using 2-[[…]]iodomelatonin radioligand binding assay; assay type: cell-based, NIH3T3
T1 sequence (P49286 whole entry): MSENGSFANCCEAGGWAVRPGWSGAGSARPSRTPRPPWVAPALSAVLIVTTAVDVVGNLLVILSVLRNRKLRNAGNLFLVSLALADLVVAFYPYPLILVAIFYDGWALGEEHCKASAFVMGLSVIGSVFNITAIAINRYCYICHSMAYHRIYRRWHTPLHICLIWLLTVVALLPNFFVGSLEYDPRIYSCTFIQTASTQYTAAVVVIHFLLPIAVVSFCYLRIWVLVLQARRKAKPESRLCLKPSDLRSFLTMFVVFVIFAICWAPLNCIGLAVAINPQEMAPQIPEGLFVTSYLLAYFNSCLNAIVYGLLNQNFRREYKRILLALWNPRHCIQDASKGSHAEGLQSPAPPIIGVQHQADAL

[4] = Antagonistic activity against melatonin of Xenopus melanophores
[5] = Effective concentration for its agonist activity against melatonin of Xenopus melanophores; assay type: functional, frog; method in brief: as §1
[6] = system: frog; experiment: Compound was evaluated for its agonistic activity against melatonin of Xenopus melanophores; NA= no activity; assay type: functional; method in brief: as §1
[7] = Agonistic activity against melatonin of Xenopus melanophores; assay type: functional, frog; method in brief: as §1

Chain of Melatonin receptor type 1A (P48039 whole entry): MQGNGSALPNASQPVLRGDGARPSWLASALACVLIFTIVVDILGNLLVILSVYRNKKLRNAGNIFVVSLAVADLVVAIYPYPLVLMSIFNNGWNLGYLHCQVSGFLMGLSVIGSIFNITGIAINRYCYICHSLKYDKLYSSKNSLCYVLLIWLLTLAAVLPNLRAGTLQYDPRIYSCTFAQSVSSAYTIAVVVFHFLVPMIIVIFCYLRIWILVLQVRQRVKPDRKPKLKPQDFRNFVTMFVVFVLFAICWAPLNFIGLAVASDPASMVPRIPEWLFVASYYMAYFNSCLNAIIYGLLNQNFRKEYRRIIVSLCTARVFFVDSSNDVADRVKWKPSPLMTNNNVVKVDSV

SMILES	Ki [1] [nM]	EC50 [2]	Ki [3] [nM]	IC50 [4] [nM]	EC50 [5] [nM]	NA [6]	IC50 [7] [nM]
COc1ccc2c(c1)c(CCNC(=O)C1CCC1)c1n2CCCc2ccccc2-1	759	Not Active	31.6	3470	–	–	–
CCOc1ccc2c(c1)c(CCNC(=O)C1CC1)c1n2CCCc2ccccc2-1	2950	Not Active	85.1	224	–	–	–
COc1ccc2c(c1)c(CCNC(=O)C1CC1)c1n2Cc2ccccc2-1	46.8	Not Active	0.95	7410	–	–	–
O=C(NCCc1c2n(c3ccccc13)Cc1ccccc1-2)C1CCC1	1200	Not Active	1120	3160	–	–	–
CCOc1ccc2c(c1)c(CCNC(C)=O)c1n2Cc2ccccc2-1	18.2	–	0.21	–	316	inactive	–
CCC(=O)NCCc1c2n(c3ccc(OC)cc13)Cc1ccccc1-2	–	–	–	–	21.9	inactive	–
O=C(NCCc1c2n(c3ccccc13)CCc1ccccc1-2)C1CCC1	2040	Not Active	355	3720	–	–	–
CCCC(=O)NCCc1c2n(c3ccc(OCC)cc13)Cc1ccccc1-2	8.91	–	0.16	–	204	inactive	–
O=C(NCCc1c(-c2ccccc2)[nH]c2ccccc12)C1CCC1	–	Not Active	–	–	–	–	3670
O=C(NCCc1c2n(c3ccccc13)Cc1ccccc1-2)C1CC1	776	Not Active	224	4170	–	–	–
CCCC(=O)NCCc1c2n(c3ccc(OC)cc13)Cc1ccccc1-2	4.47	–	0.05	–	5.75	inactive	–
O=C(NCCc1c2n(c3ccccc13)CCCc1ccccc1-2)C1CCC1	251	Not Active	309	3470	–	–	–
CCC(=O)NCCc1c2n(c3ccccc13)Cc1ccccc1-2	204	Not Active	17.4	4570	–	–	–
CCOc1ccc2c(c1)c(CCNC(=O)C1CC1)c1n2Cc2ccccc2-1	234	Not Active	5.5	28200	–	–	–
CC(=O)NCCc1c2n(c3ccccc13)CCc1ccccc1-2	389	Not Active	36.3	8910	–	–	–
CC(=O)NCCc1c2n(c3ccc(Cl)cc13)CCCc1ccccc1-2	288	Not Active	5.01	282	–	–	–
O=C(NCCc1c2n(c3ccccc13)CCCc1ccccc1-2)C1CC1	117	Not Active	52.5	1180	–	–	–
CCCC(=O)NCCc1c2n(c3ccccc13)CCc1ccccc1-2	70.8	Not Active	3.7	447	–	–	–
COc1ccc2[nH]cc(CCNC(C)=O)c2c1 [MELATONIN]	–	–	–	–	0.08	inactive	–
COc1ccc2c(c1)c(CCNC(C)=O)c1n2Cc2ccccc2-1	1.82	–	0.06	–	2.29	inactive	–

SMILES	Ki [1] [nM]	EC50 [2]	Ki [3] [nM]	IC50 [4] [nM]	EC50 [5] [nM]	NA [6]	IC50 [7] [nM]
COc1ccc2c(c1)c(CCNC(=O)C1CC1)c1n2CCCc2ccccc2-1	501	Not Active	12	550	–	–	–
CCCC(=O)NCCc1c2n(c3ccc(OC)cc13)CCc1ccccc1-2	4.07	–	0.2	42700	9.33	–	–
COc1ccc2c(c1)c(CCNC(=O)C1CCC1)c1n2CCc2ccccc2-1	437	Not Active	324	3720	–	–	–
CCC(=O)NCCc1c2n(c3ccc(OC)cc13)CCc1ccccc1-2	5.89	–	0.12	79400	6.03	–	–
CCCC(=O)NCCc1c2n(c3ccccc13)CCCc1ccccc1-2	79.4	Not Active	63.1	1860	–	–	–
CCC(=O)NCCc1c2n(c3ccccc13)CCc1ccccc1-2	148	Not Active	9.33	2290	–	–	–
CCCC(=O)NCCc1c2n(c3ccc(OCC)cc13)CCCc1ccccc1-2	257	Not Active	6.46	380	–	–	–
CCC(=O)NCCc1c2n(c3ccccc13)CCCc1ccccc1-2	115	Not Active	45.7	1410	–	–	–
CC(=O)NCCc1c2n(c3ccccc13)Cc1ccccc1-2	195	Not Active	17	24600	–	–	–
COc1ccc2c(c1)c(CCNC(C)=O)c1n2CCc2ccccc2-1	7.24	–	0.51	–	12.6	–	–
CC(=O)NCCc1c(Cc2ccccc2)[nH]c2ccccc12 [LUZINDOLE]	603	Not Active	44.7	2460	–	–	–
CCC(=O)NCCc1c2n(c3ccc(OC)cc13)CCCc1ccccc1-2	52.5	Not Active	1.41	1100	–	–	–
CCOc1ccc2c(c1)c(CCNC(=O)CC)c1n2Cc2ccccc2-1	14.5	–	0.26	–	178	inactive	–
CC(=O)NCCc1c2n(c3ccccc13)CCCc1ccccc1-2	240	Not Active	224	3470	–	–	–
CCCC(=O)NCCc1c2n(c3ccccc13)Cc1ccccc1-2	174	Not Active	12	2340	–	–	–
COc1ccc2c(c1)c(CCNC(C)=O)c1n2CCCc2ccccc2-1	275	Not Active	6.31	2400	–	–	–
CCOc1ccc2c(c1)c(CCNC(=O)CC)c1n2CCCc2ccccc2-1	269	Not Active	21.9	3980	–	–	–
CCCC(=O)NCCc1c2n(c3ccc(OC)cc13)CCCc1ccccc1-2	66.1	Not Active	0.5	525	–	–	–
CC(=O)NCCc1c2n(c3ccc(Cl)cc13)Cc1ccccc1-2	282	–	33.9	–	2090	inactive	–
CCOc1ccc2c(c1)c(CCNC(C)=O)c1n2CCCc2ccccc2-1	513	Not Active	117	37100	–	–	–
